# Experimental data from paper PMC4539048 (Science translational medicine, 2015).
# What was measured:
# [1] = system: P. cynomolgi liver-stage parasites; assay: P. cynomolgi liver-stage model; assay type: cell-based
# [2] = Plasma protein binding, mouse; assay type: in vitro ADME
# [3] = molecular target: CYP2C8 (Homo sapiens, UniProt P10632); assay: Metabolism by individual human CYP enzymes; assay type: in vitro ADME; details: CYP2C8 Supersomes
# [4] = molecular target: CYP2C19 (Homo sapiens, UniProt P33261); assay: Metabolism by individual human CYP enzymes; assay type: in vitro ADME; details: CYP2C19 Supersomes
# [5] = Pharmacokinetics in mice; assay type: in vivo; details: female, Swiss outbred, mouse, plasma
# In short: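 Single-dose PK in female Swiss outbred mice or male beagle dogs, dosed IV and orally in a range of formulations. Blood was drawn into anticoagulant tubes and plasma separated by centrifugation. Compound was quantified by LC/MS, typically in 2–6 animals per study, with SD given where n>2.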
# [6] = 10-day repeat dose toxicity study in dogs; assay type: in vivo; details: highest dose tested, Day 1
# In short: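 Male beagle dogs were dosed orally every other day in the fed state over a 10-day repeat-dose exploratory (non-GLP) toxicology study. They were monitored daily for clinical signs, body weight and food consumption, with haematology, clinical chemistry and histopathology. Plasma toxicokinetics were taken on day 1 to give Cav, and full toxicokinetics were not collected after the final dose.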
# [7] = system: G6PD-deficient human red blood cells; assay type: in vivo, NOD-SCID mice; details: blood type A- G6PD-deficient human red blood cells
# [8] = system: Salmonella typhimurium-E. coli; assay: 5-strain bacterial reverse mutation assay
# Chain of CYP2C8 (P10632 whole entry): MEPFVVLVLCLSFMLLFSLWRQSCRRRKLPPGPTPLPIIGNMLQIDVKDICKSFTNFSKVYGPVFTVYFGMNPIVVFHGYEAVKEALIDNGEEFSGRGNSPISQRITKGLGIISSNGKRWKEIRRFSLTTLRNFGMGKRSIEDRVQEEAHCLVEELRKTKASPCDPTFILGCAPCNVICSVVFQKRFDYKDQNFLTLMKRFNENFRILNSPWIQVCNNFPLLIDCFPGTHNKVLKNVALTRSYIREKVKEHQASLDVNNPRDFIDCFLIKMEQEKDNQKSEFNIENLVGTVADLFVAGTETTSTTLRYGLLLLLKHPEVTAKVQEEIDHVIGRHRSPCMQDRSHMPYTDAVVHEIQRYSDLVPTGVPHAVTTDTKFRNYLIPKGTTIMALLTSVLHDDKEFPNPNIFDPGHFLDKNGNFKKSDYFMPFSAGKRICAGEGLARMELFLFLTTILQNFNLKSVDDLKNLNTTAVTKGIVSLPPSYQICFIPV
# Chain of CYP2C19 (P33261 whole entry): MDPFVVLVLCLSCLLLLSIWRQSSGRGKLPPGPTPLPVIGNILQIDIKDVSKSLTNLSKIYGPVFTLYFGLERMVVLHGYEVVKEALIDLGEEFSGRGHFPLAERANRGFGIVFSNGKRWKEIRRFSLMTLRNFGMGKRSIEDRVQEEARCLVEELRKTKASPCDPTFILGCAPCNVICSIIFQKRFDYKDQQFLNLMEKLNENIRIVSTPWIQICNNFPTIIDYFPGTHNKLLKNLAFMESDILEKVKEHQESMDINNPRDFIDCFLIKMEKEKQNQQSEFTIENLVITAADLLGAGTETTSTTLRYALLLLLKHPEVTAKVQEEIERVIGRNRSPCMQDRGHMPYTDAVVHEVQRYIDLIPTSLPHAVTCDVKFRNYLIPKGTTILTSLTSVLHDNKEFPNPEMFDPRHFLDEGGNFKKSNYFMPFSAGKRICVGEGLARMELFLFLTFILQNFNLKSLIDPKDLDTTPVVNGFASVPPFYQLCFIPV
compound,measurement,setting,value
"Cc1cc(Nc2ccc(S(F)(F)(F)(F)F)cc2)n2nc(C(C)(F)F)nc2n1 [DSM265, 2-(1,1-difluoroethyl)-5-methyl-[N-[4-(pentafluorosulfanyl)phenyl]1,2,4]triazolo[1,5-a]pyrimidin-7-amine]",activity against small forms (non-dividing hypnozoite),[1],poor activity
same,EC50,"[1]; Plasmodium cynomolgi, read-out: EC50, liver-stage large form (multinucleated schizont)",0.13 µg/mL
same,fraction unbound,[2],0.003
same,extent of metabolism,[3],0.032 μL/min/pmol CYP
same,extent of metabolism,[4],0.039 μL/min/pmol CYP
same,half-life,[5],2 to 4 h
same,average plasma concentration within a dosing interval (Cav),[6],16400 ng/mL
same,hemolytic toxicity,[7],not hemolytic
same,mutagenic activity (Ames test),[8],non-mutagenic
